Source: ChEMBL document CHEMBL2021854, “2-Aminopyrimidine based 4-aminoquinoline anti-plasmodial agents. Synthesis, biological activity, structure-activity relationship and mode of action studies” (Eur J Med Chem, 2012)

assay: Inhibition of beta-hematin formation assessed as Ferriprotoporphyrin IX biomineralisation after 24 hrs; type: functional
Method in brief: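 Hemin (0.5 mg/ml in DMSO) was mixed with 0.5 M sodium acetate pH 4.4 and compound, then incubated for 24 h at 37 °C. The pellet was washed with DMSO to remove unreacted hemin and dissolved in 0.1 N NaOH, with A405 read. Percent inhibition was taken versus solvent control, and IC50 by curve fitting.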

SMILES	IC50 [µM]
C=C[C@H]1CN2CC[C@H]1C[C@H]2[C@H](O)c1ccnc2ccc(OC)cc12 [QUININE]	324
